Test results as given in ChEMBL document CHEMBL5058577, “EUbOPEN Chemogenomics Library 2 (Multiplex)” (2022).

System: HEK-293T
Assay: Multiplex assay against HEK293T
Type: toxicity, cell-based
Conditions: human
Method in brief: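 Live cells were stained at seeding with Hoechst33342, BioTracker Green Microtubule Cytoskeleton Dye, MitoTracker Red and Annexin V Alexa Fluor 680, then imaged on a CQ1 microscope at 37°C and 5% CO2 after compound addition. CellPathfinder machine-learning gating split cells into Hoechst high-intensity objects or normal cells. Normal cells were split into healthy, pyknosed or fragmented nuclei, and pyknosed cells into mitotic or apoptotic. Tubulin, mitochondrial-mass and membrane-permeability phenotypes are per cents of healthy-nucleus cells.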

[1] = 12 h, 1 µM, compound concentration 1 uM, replicate 1
[2] = 12 h, 1 µM, compound concentration 1 uM, replicate 2
[3] = 12 h, 10 µM, compound concentration 10 uM, replicate 1
[4] = 12 h, 10 µM, compound concentration 10 uM, replicate 2
[5] = 24 h, 1 µM, compound concentration 1 uM, replicate 1
[6] = 24 h, 1 µM, compound concentration 1 uM, replicate 2
[7] = 24 h, 10 µM, compound concentration 10 uM, replicate 1
[8] = 24 h, 10 µM, compound concentration 10 uM, replicate 2
[9] = 48 h, 1 µM, compound concentration 1 uM, replicate 1
[10] = 48 h, 1 µM, compound concentration 1 uM, replicate 2
[11] = 48 h, 10 µM, compound concentration 10 uM, replicate 1
[12] = 48 h, 10 µM, compound concentration 10 uM, replicate 2

## CN(C)CCCc1cc(C(=O)Nc2ccc(-c3ccncc3)cc2)ccc1O.Cl.Cl
[1]
  Population Apoptotic (%): 27%
  Population Fragmented Nuclei (%): 5%
  Population Healthy Nuclei (%): 79%
  Population Hoechst High Intensity Objects (%): 9%
  Population Membrane Permeable-Phenotype (%): 0%
  Population Mitochondria Different-Phenotype (%): 48%
  Population Mitotic Cells (%): 72%
  Population Normal (%): 90%
  Population Pyknosed Nuclei (%): 14%
  Population Tubulin-Different-Phenotype (%): 37%
  Total Cell Count: 358
[2]
  Population Apoptotic (%): 37%
  Population Healthy Nuclei (%): 82%
  Population Hoechst High Intensity Objects (%): 8%
  Population Mitochondria Different-Phenotype (%): 58%
  Population Mitotic Cells (%): 62%
  Population Normal (%): 91%
  Population Pyknosed Nuclei (%): 11%
  Population Tubulin-Different-Phenotype (%): 14%
  Total Cell Count: 367
[3]
  Population Apoptotic (%): 31%
  Population Fragmented Nuclei (%): 10%
  Population Healthy Nuclei (%): 81%
  Population Hoechst High Intensity Objects (%): 6%
  Population Membrane Permeable-Phenotype (%): 0%
  Population Mitochondria Different-Phenotype (%): 49%
  Population Mitotic Cells (%): 68%
  Population Normal (%): 93%
  Population Pyknosed Nuclei (%): 7%
  Population Tubulin-Different-Phenotype (%): 33%
  Total Cell Count: 460
[4]
  Population Apoptotic (%): 60%
  Population Fragmented Nuclei (%): 11%
  Population Healthy Nuclei (%): 77%
  Population Hoechst High Intensity Objects (%): 9%
  Population Membrane Permeable-Phenotype (%): 2%
  Population Mitochondria Different-Phenotype (%): 63%
  Population Mitotic Cells (%): 39%
  Population Normal (%): 90%
  Population Pyknosed Nuclei (%): 11%
  Total Cell Count: 391
[5]
  Population Apoptotic (%): 25%
  Population Fragmented Nuclei (%): 11%
  Population Healthy Nuclei (%): 78%
  Population Hoechst High Intensity Objects (%): 5%
  Population Membrane Permeable-Phenotype (%): 1%
  Population Mitochondria Different-Phenotype (%): 26%
  Population Mitotic Cells (%): 74%
  Population Normal (%): 94%
  Population Pyknosed Nuclei (%): 10%
  Population Tubulin-Different-Phenotype (%): 21%
  Total Cell Count: 542
[6]
  Population Fragmented Nuclei (%): 9%
  Population Healthy Nuclei (%): 83%
  Population Membrane Permeable-Phenotype (%): 0%
  Population Mitochondria Different-Phenotype (%): 32%
  Population Mitotic Cells (%): 75%
  Population Pyknosed Nuclei (%): 6%
  Population Tubulin-Different-Phenotype (%): 9%
  Total Cell Count: 486
[7]
  Population Apoptotic (%): 32%
  Population Fragmented Nuclei (%): 12%
  Population Healthy Nuclei (%): 77%
  Population Hoechst High Intensity Objects (%): 5%
  Population Membrane Permeable-Phenotype (%): 0%
  Population Mitochondria Different-Phenotype (%): 38%
  Population Mitotic Cells (%): 67%
  Population Normal (%): 94%
  Population Pyknosed Nuclei (%): 9%
  Population Tubulin-Different-Phenotype (%): 23%
  Total Cell Count: 588
[8]
  Population Apoptotic (%): 47%
  Population Fragmented Nuclei (%): 15%
  Population Healthy Nuclei (%): 74%
  Population Hoechst High Intensity Objects (%): 15%
  Population Mitochondria Different-Phenotype (%): 48%
  Population Mitotic Cells (%): 52%
  Population Normal (%): 84%
  Population Tubulin-Different-Phenotype (%): 19%
  Total Cell Count: 505
[9]
  Population Apoptotic (%): 23%
  Population Fragmented Nuclei (%): 11%
  Population Healthy Nuclei (%): 81%
  Population Hoechst High Intensity Objects (%): 2%
  Population Membrane Permeable-Phenotype (%): 2%
  Population Mitochondria Different-Phenotype (%): 19%
  Population Mitotic Cells (%): 76%
  Population Normal (%): 97%
  Population Pyknosed Nuclei (%): 6%
  Population Tubulin-Different-Phenotype (%): 14%
  Total Cell Count: 814
[10]
  Population Apoptotic (%): 21%
  Population Fragmented Nuclei (%): 16%
  Population Healthy Nuclei (%): 75%
  Population Hoechst High Intensity Objects (%): 5%
  Population Membrane Permeable-Phenotype (%): 1%
  Population Mitochondria Different-Phenotype (%): 24%
  Population Mitotic Cells (%): 78%
  Population Normal (%): 94%
  Population Pyknosed Nuclei (%): 8%
  Population Tubulin-Different-Phenotype (%): 13%
  Total Cell Count: 596
[11]
  Population Apoptotic (%): 29%
  Population Fragmented Nuclei (%): 17%
  Population Healthy Nuclei (%): 75%
  Population Hoechst High Intensity Objects (%): 5%
  Population Membrane Permeable-Phenotype (%): 1%
  Population Mitochondria Different-Phenotype (%): 21%
  Population Mitotic Cells (%): 70%
  Population Normal (%): 94%
  Population Pyknosed Nuclei (%): 6%
  Population Tubulin-Different-Phenotype (%): 13%
  Total Cell Count: 883
[12]
  Population Apoptotic (%): 58%
  Population Fragmented Nuclei (%): 15%
  Population Healthy Nuclei (%): 76%
  Population Hoechst High Intensity Objects (%): 11%
  Population Membrane Permeable-Phenotype (%): 0%
  Population Mitochondria Different-Phenotype (%): 35%
  Population Mitotic Cells (%): 41%
  Population Normal (%): 88%
  Population Pyknosed Nuclei (%): 7%
  Population Tubulin-Different-Phenotype (%): 20%
  Total Cell Count: 641
